The source made the active and inactive calls.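 Rule for the calls, unless noted: active = current rise at least 3 SD above the untreated control mean in each of two repeat wells; inactive = the rest.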

Potassium voltage-gated channel subfamily KQT member 1 (Homo sapiens), sequence (P51787 whole entry, looked up): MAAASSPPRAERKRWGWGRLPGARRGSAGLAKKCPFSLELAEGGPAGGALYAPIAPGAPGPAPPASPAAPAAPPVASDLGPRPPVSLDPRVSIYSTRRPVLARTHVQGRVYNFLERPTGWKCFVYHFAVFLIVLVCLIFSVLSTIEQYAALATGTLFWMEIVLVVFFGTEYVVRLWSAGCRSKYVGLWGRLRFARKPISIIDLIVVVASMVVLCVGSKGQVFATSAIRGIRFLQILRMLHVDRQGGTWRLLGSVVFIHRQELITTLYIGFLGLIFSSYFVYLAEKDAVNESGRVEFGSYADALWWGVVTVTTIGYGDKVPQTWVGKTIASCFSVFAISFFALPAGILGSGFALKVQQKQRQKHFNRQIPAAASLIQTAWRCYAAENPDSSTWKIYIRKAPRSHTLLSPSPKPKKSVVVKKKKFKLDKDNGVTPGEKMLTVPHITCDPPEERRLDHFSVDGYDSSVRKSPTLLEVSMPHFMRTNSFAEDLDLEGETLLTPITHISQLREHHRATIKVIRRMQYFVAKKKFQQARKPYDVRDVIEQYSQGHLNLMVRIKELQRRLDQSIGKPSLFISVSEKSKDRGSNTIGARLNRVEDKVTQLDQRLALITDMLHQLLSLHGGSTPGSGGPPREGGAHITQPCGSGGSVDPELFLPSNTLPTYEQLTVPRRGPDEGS

In the first assay the target is Potassium voltage-gated channel subfamily KQT member 2 (Rattus norvegicus) (UniProt O88943). In words: rat KCNQ2 channel potentiation, selectivity assay for KCNQ1 potentiator project, KCNQ2-CHO-K1 cells (AID 493009;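 active = mean duplicate potentiation above the buffer control mean plus 5 SD of buffer wells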;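 note: assay conditions were tuned for KCNQ1 rather than KCNQ2 modulators; signal is max minus min fluorescence divided by baseline after thallium stimulus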). To be noted: FluxOR thallium flux fluorescence, at 10 µM; hits give high values, scaled: buffer 0, activator control 100.
Potassium voltage-gated channel subfamily KQT member 2 (Rattus norvegicus), sequence (O88943 whole entry, looked up): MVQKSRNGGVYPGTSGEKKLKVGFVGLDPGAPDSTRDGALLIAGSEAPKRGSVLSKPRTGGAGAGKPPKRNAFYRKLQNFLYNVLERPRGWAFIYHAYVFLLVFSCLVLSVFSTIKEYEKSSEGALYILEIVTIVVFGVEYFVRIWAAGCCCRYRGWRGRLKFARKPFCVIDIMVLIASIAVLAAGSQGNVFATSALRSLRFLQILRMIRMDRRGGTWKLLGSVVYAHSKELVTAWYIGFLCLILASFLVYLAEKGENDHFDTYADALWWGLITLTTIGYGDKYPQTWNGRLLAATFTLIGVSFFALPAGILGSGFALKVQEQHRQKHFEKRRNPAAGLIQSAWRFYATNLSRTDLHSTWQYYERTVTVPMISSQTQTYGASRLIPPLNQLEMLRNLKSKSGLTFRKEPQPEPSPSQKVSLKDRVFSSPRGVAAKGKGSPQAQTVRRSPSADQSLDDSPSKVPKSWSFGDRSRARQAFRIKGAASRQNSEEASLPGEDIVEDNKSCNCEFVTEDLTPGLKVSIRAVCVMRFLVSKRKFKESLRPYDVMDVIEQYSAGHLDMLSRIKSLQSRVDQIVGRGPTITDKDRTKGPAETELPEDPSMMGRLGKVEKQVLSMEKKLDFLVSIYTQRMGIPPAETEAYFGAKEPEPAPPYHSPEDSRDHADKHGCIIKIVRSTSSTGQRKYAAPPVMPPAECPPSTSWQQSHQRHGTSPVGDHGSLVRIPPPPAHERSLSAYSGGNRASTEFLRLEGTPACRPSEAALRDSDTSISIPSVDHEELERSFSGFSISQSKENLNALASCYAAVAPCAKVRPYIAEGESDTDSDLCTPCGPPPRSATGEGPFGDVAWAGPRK
Take `S=c1[nH]nc(-c2ccco2)n1/N=C/c1ccc(Br)s1`: the result was inactive.

As to `CCCN(CCC)Cc1c(C(=O)N/N=C/C(C)=C\c2ccco2)nnn1-c1nonc1N`, the outcome was inactive.

Consider `CCCCCCCCN1[C@@H](CC(C)=O)c2cc(C(F)(F)F)ccc2S1(=O)=O`, for which the result was inactive.

Turning to `S=c1nc[nH]c2c1[nH]c1ccc(Cl)cc12`, the outcome was inactive.

`CCn1c(CN2CCN(c3ccc(OC)cc3)CC2)nc2cc(S(=O)(=O)N(C)C)ccc21`: the result was inactive.

For the molecule `O=C(NC(=S)Nc1cccc(Cl)c1N1CCCCC1)c1cccs1`, the outcome was inactive.

For the molecule `CC(NC(=O)c1ccccc1Cl)C1CC2CCC1C2` (stereo not given), the outcome was inactive.

With `CCN(c1ccccc1)S(=O)(=O)c1ccc(NC(=S)NC(=O)c2ccc(Br)o2)cc1`, the potentiation was 168% (active).

As for `CCC(C)NCC(=O)Nc1sc2c(c1C(N)=O)CCC2` (stereo not given), the outcome was inactive.

As to `Cn1cccc1C(=O)NNC(=O)COc1ccccc1F`, the outcome was inactive.

`CCCOc1ccc(C(=O)NNC(=S)NC(=O)CC)cc1`: the outcome was inactive.

In the case of `CN(C)CCNc1nc2sc3c(c2c(=O)n1CCc1ccccc1)CCCCC3`, the outcome was inactive.

As for `COc1ccc(CCNC(=O)CCOc2cc(C)ccc2C)cc1OC`, the outcome was inactive.

With `Cc1cc(/C=N/NC(=O)C(O)(c2ccccc2)c2ccccc2)c(C)n1-c1ccccc1`, the result was inactive.

As to `O=C(NCC(c1cccs1)N1CCOCC1)C1CCN(S(=O)(=O)c2cccc(C(F)(F)F)c2)CC1` (stereo not given), the result was inactive.

Take `CCN1CCN(c2ccc(S(=O)(=O)N3CCCC3)cn2)CC1`: the result was inactive.

For `COc1ccccc1C(=O)NNC(=O)C(=O)NC(C)C`, the result was inactive.

For the molecule `Cc1ccc(-c2nnc(SCC(=O)N/N=C/c3ccccc3C(=O)O)n2-c2ccc(Cl)cc2)cc1`, the result was inactive.

Take `Cc1ccc(S(=O)(=O)/N=C(\N)Nc2nc(C)c3ccccc3n2)cc1`: the result was inactive.

In the case of `CCCCS(=O)(=O)/C=C\C=C/S(=O)(=O)CCCC`, the result was inactive.

A further assay has as its target Potassium voltage-gated channel subfamily KQT member 1 (Homo sapiens) (UniProt P51787). In words: KCNQ1 channel current potentiators, confirmation, orthogonal assay for KCNQ1 potentiator project, IonWorks patch clamp, KCNQ1-CHO cells (AID 493184). To be noted: automated patch clamp current, at 10 µM; hits give high values. Summed up: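 Read-out: Percent current increase versus pre-compound level | Assay system: CHO cells carrying KCNQ1 | Measured by: Automated perforated-patch electrophysiology | Medium: External bath solution at pH 7.4 | Dosing: One dose, 10 µM final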
With `COc1cccc(-c2nc(=S)c3c(o2)CCCC3)c1`, the outcome was inactive.

For the molecule `CCOC(=O)c1c(C)[nH]sc1=S`, the result was inactive.

As to `CC(Sc1nncs1)C(=O)NC1CCCCC1C` (stereo not given), the outcome was inactive.

Regarding `Cc1ccc(NC(=S)NC(=O)c2ccc(-c3ccccc3)cc2)c(C)c1`, the result was inactive.

With `O=C(Nc1nnc(-c2ccccc2)o1)c1cc(Cl)sc1Cl`, the outcome was inactive.

For the molecule `CC(=O)c1cccc(OCc2cc(C(=O)N(C)C(C)c3ccccn3)no2)c1` (stereo not given), the outcome was inactive.

Take `NC(=O)c1ccsc1NC(=O)COC(=O)Cc1ccsc1`: the result was inactive.

As for `Cc1cc(-c2cccnc2)c(C#N)c(SCC#N)n1`, the result was inactive.

For the molecule `CC(c1ccccc1)c1nnc(N)s1` (stereo not given), the result was inactive.

Consider `CCOc1ccc(OCCCN(C)C)cc1`, for which the outcome was inactive.

As to `CCOc1cc(CN2CCOCC2)cc(C(C)=O)c1`, the outcome was inactive.

For the molecule `O=C(CSc1nnc(-c2ccco2)o1)Nc1cccc([N+](=O)[O-])c1`, the result was inactive.

`CC1(C)CC(Nc2ccc(Nc3ccccc3)cc2)CC(C)(C)N1`: the outcome was inactive.

As for `O=C(c1ccc(-c2ccccc2)cc1)C1CCCN(C(=O)Cn2cncn2)C1` (stereo not given), the outcome was inactive.

Consider `O=C(NC(=S)Nc1ccccc1N1CCCC1)c1ccc(-c2cccc([N+](=O)[O-])c2)o1`, for which the outcome was inactive.

Take `CC1(c2ccc(OC(F)F)cc2)NC(=O)N(CC(=O)Nc2ccc3c(c2)OCO3)C1=O` (stereo not given): the result was inactive.

As for `Cn1c(SCC(=O)NC2CC2)nnc1-c1cccs1`, the outcome was inactive.

Take `C/C(=N\Nc1cccc2cccnc12)c1ccc[nH]1`: the outcome was inactive.

For the molecule `CC1Oc2ccccc2N(CC(=O)N2CCCCCC2)C1=O` (stereo not given), the outcome was inactive.

Take `CCCOc1ccc(C(=O)NNC(=S)NC(=O)c2cc(-c3ccc(Cl)cc3)nc3ccccc23)cc1`: the result was inactive.

As to `S=c1[nH]nc(-c2ccco2)n1/N=C/c1ccc(Br)s1`, the result was inactive.

Consider `CCCN(CCC)Cc1c(C(=O)N/N=C/C(C)=C\c2ccco2)nnn1-c1nonc1N`, for which the outcome was inactive.

In the case of `CCCCCCCCN1[C@@H](CC(C)=O)c2cc(C(F)(F)F)ccc2S1(=O)=O`, the outcome was inactive.

`S=c1nc[nH]c2c1[nH]c1ccc(Cl)cc12`: the outcome was inactive.

On to `CCn1c(CN2CCN(c3ccc(OC)cc3)CC2)nc2cc(S(=O)(=O)N(C)C)ccc21`, for which the result was inactive.

As for `O=C(NC(=S)Nc1cccc(Cl)c1N1CCCCC1)c1cccs1`, the outcome was inactive.

Regarding `CC(NC(=O)c1ccccc1Cl)C1CC2CCC1C2` (stereo not given), the result was inactive.

Turning to `CCN(c1ccccc1)S(=O)(=O)c1ccc(NC(=S)NC(=O)c2ccc(Br)o2)cc1`, the result was inactive.

Regarding `CCC(C)NCC(=O)Nc1sc2c(c1C(N)=O)CCC2` (stereo not given), the result was inactive.

On to `Cn1cccc1C(=O)NNC(=O)COc1ccccc1F`, for which the outcome was inactive.

Consider `CCCOc1ccc(C(=O)NNC(=S)NC(=O)CC)cc1`, for which the result was inactive.

On to `CN(C)CCNc1nc2sc3c(c2c(=O)n1CCc1ccccc1)CCCCC3`, for which the outcome was inactive.

As to `COc1ccc(CCNC(=O)CCOc2cc(C)ccc2C)cc1OC`, the outcome was inactive.

On to `Cc1cc(/C=N/NC(=O)C(O)(c2ccccc2)c2ccccc2)c(C)n1-c1ccccc1`, for which the outcome was inactive.

For the molecule `O=C(NCC(c1cccs1)N1CCOCC1)C1CCN(S(=O)(=O)c2cccc(C(F)(F)F)c2)CC1` (stereo not given), the result was inactive.

In the case of `CCN1CCN(c2ccc(S(=O)(=O)N3CCCC3)cn2)CC1`, the outcome was inactive.

On to `COc1ccccc1C(=O)NNC(=O)C(=O)NC(C)C`, for which the result was inactive.

As for `Cc1ccc(-c2nnc(SCC(=O)N/N=C/c3ccccc3C(=O)O)n2-c2ccc(Cl)cc2)cc1`, the outcome was inactive.

In the case of `Cc1ccc(S(=O)(=O)/N=C(\N)Nc2nc(C)c3ccccc3n2)cc1`, the result was inactive.

With `CCCCS(=O)(=O)/C=C\C=C/S(=O)(=O)CCCC`, the result was inactive.

Source of the values: PubChem BioAssay.
